This note sets out measurements from ChEMBL document CHEMBL3352166, “Structure-guided design and development of novel benzimidazole class of compounds targeting DNA gyraseB enzyme of Staphylococcus aureus” (Bioorg Med Chem, 2014).

The structures appear in SMILES notation. Values after ≈ are worked out from the molar mass of the structure shown. A value given as a limit tells only on which side of the number the result lay.

One data set deals with DNA gyrase subunit B (Staphylococcus aureus, UniProt P0A0K8). The data set is described as follows: Inhibition of Staphylococcus aureus DNA gyrase B ATPase activity.
DNA gyrase subunit B, sequence (P0A0K8 whole entry): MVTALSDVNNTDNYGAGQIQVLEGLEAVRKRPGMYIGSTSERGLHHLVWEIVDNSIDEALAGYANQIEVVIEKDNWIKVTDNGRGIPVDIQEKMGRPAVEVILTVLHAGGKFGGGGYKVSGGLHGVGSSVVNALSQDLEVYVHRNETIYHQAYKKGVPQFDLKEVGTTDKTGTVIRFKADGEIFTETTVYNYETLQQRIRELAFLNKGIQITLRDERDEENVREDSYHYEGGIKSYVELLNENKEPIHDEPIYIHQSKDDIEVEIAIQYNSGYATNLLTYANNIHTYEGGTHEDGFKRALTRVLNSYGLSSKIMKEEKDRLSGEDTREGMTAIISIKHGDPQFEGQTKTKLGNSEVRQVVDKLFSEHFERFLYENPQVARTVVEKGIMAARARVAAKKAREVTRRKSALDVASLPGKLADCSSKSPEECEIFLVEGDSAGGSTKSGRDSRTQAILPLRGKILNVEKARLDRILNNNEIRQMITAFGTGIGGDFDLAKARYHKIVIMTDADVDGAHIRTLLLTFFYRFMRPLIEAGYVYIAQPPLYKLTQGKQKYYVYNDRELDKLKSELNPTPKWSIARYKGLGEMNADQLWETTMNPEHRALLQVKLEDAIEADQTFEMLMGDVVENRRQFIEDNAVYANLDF
In another data set the target is DNA gyrase (Staphylococcus aureus, UniProt P0A0K8+P20831). The data set is described as follows: Inhibition of Staphylococcus aureus DNA gyrase-mediated supercoiling of relaxed DNA using pBR 322 as substrate by agarose gel electrophoresis analysis. The class given is protein-complex assay.
DNA gyrase, sequence (P0A0K8 whole entry): as above
DNA gyrase, sequence (P20831 whole entry): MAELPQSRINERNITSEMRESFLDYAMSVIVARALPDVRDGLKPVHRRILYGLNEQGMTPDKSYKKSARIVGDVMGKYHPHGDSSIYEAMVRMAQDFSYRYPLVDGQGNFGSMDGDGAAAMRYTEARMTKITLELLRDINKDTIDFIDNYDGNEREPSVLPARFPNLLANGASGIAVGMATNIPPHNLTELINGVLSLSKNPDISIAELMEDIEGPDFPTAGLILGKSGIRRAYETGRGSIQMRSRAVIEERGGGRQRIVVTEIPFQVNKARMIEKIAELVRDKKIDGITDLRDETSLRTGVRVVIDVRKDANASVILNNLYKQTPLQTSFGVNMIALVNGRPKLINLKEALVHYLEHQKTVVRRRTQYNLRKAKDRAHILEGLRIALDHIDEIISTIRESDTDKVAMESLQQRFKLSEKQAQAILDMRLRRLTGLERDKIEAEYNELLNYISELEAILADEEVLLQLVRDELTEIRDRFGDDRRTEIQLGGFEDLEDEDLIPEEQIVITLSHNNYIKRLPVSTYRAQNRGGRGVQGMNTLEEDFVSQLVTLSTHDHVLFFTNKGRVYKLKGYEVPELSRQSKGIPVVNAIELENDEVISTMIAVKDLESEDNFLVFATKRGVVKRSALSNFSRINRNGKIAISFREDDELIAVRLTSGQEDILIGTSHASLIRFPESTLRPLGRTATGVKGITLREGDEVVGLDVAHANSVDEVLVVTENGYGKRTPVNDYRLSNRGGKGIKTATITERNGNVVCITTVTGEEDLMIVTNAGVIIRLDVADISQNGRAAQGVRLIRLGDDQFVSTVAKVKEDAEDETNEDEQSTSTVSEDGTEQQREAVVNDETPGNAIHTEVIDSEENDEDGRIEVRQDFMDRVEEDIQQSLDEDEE
The subject of data set [1] is Staphylococcus aureus. The data set is described as follows: Antimicrobial activity against Staphylococcus aureus MTCC 3160 after 16 to 24 hrs by agar dilution method. The class given is functional. In a few lines: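 MIC by agar dilution per CLSI on Mueller-Hinton agar. Overnight colonies were suspended to about 10^6 cfu/mL, and 1 mL was added to 19 mL medium. Compounds were made up in 0.9% saline and tested over about 10 doubling dilutions, 100 µM to 0.1 µM. Plates ran 16-20 h at 35 °C in ambient air. MIC was the lowest concentration preventing visible growth.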
Background: Agar dilution tests growth on a series of plates holding different concentrations.

In data set [2] the test system is Staphylococcus aureus. Kind of data set: Antimicrobial activity against methicillin-resistant Staphylococcus aureus MTCC 96 after 16 to 24 hrs by agar dilution method. It is filed as functional. Put shortly: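 Agar dilution per CLSI guidelines on Mueller-Hinton agar. Overnight colonies suspended to about 10^6 cfu/mL, and 1 mL added to 19 mL medium. Stocks in 0.9% saline, tested over about 10 doubling dilutions from 100 µM to 0.1 µM. Plates incubated at 35 °C in ambient air for 16-20 h. MIC taken as the lowest concentration preventing visible growth.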

Data set [3] in a line: Cytotoxicity against human HEK293 cells assessed as reduction in cell viability at 100 uM after 72 hrs by MTT assay. The conditions noted are these: read-out: INH. It is filed as cell-based. Put shortly:
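HEK-293 cells were seeded at 5000 per well and left 24 h, then washed. They were exposed to 100 µM in RPMI + 5% FBS + 1% penicillin/streptomycin, with final DMSO ≤0.5%, for 72 h at 37 °C in 5% CO2. DMSO-treated cultures served as controls. Viability was read by MTT at 570 nm, in triplicate, as percentage inhibition.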

The test system of data set [4] is Staphylococcus aureus. The data set is described as follows: Antimicrobial activity against Staphylococcus aureus infected in CD1 mouse assessed as animal protection at 5 mg/kg, iv treated 4 hrs after infection measured 24 hrs post infection. The class given is functional. Put shortly: (§1)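 Female CD-1 mice (20–25 g, ten per group) were infected intraperitoneally with 3 × 10^7 cfu/mouse, slightly above LD100. Test compound was given iv at 5, 10 or 25 mg/kg at infection and 4 h post infection. Vancomycin at 5 mg/kg served as comparator. Survival was scored 24 h post infection.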

Data set [5] relates to Staphylococcus aureus. Kind of data set: Antimicrobial activity against Staphylococcus aureus infected in CD1 mouse assessed as animal protection at 10 mg/kg, iv treated 4 hrs after infection measured 24 hrs post infection. It is filed as functional. Put shortly: as §1
The species entered for data set [6] is Danio rerio. The data set is described as follows: Cardiotoxicity in zebra fish assessed as change in heart rate up to 30 uM. It is filed as toxicity, organism-based. The note with it: zebrafish, in vivo. Put shortly: (§2)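 Zebrafish larvae at 3 dpf were dosed in 24-well plates, 5 embryos per well, in 0.1% DMSO vehicle at 1–30 µM for 4 h at 28 °C. Terfenadine 20 µM was the positive control. Atrial and ventricular beats were watched by light microscopy, timing 30 beats and averaging 5 embryos per well. Results are mean ± SEM, with significance versus control.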

The species entered for data set [7] is Danio rerio. The data set is described as follows: Cardiotoxicity in zebra fish assessed as AV ratio up to 30 uM. The conditions noted are these: zebrafish, in vivo. The class given is organism-based. In a few lines: as §2
Data set [8] deals with Staphylococcus aureus. The data set is described as follows: Inhibition of biofilm formation in methicillin-resistant Staphylococcus aureus MTCC 96 after 24 hr incubation by tissue culture plate method. The note with it: MTCC 96, 24 h.
For data set [9], the system named is Staphylococcus aureus. The data set is described as follows: Antimicrobial activity against Staphylococcus aureus infected in CD1 mouse assessed as animal protection at 25 mg/kg, iv treated 4 hrs after infection measured 24 hrs post infection.

Take `O=C(O)CCCC(=O)Nc1ccc(-c2nc3cc(F)ccc3[nH]2)cc1`: the IC50 (in general, the concentration that inhibits the measured activity by half) was found to be 1.32 µM against DNA gyrase subunit B, 1.13 µM against DNA gyrase and 9.63 µM with Staphylococcus aureus [8]. The minimum inhibitory concentration (MIC) (as a rule, the least concentration at which growth counts as inhibited) with Staphylococcus aureus [1] turned out to be 4.57 µM (≈ 1.56 µg/mL); in the data set on Staphylococcus aureus [2] it was 9.15 µM (≈ 3.12 µg/mL). Moreover, in [3], the cytotoxicity at 72 h, 100 µM came to 7.59%. Also, the Activity is reported as 60% in the data set on Staphylococcus aureus [4]; 80% in the data set with Staphylococcus aureus [5]; “Non-toxic” in the data set filed under Danio rerio [6]; “Non-toxic” in the data set filed under Danio rerio [7]; 100% in the data set on Staphylococcus aureus [9].

For the compound `COc1ccc2[nH]c(-c3ccc(NC(=O)COCC(=O)O)cc3)nc2c1`, the values for the IC50 at DNA gyrase subunit B, on DNA gyrase and in the data set on Staphylococcus aureus [8] were 4.34 µM, 3.06 µM and 31.7 µM, respectively. Further, the MIC against Staphylococcus aureus [1] and in the data set with Staphylococcus aureus [2] was 17.6 µM (≈ 6.25 µg/mL) each time. Moreover, the cytotoxicity at 72 h, 100 µM in data set [3] is 23.3%.

For the compound `COc1ccc2[nH]c(-c3ccc(NC(=O)CSCC(=O)O)cc3)nc2c1`, the IC50 on DNA gyrase subunit B is 9.31 µM; against DNA gyrase, 16 µM; in the data set with Staphylococcus aureus [8] it was greater than 100 µM. The minimal inhibitory concentration (MIC) against Staphylococcus aureus [1] and against Staphylococcus aureus [2] was 67.3 µM (≈ 25 µg/mL) throughout. In addition, the cytotoxicity at 72 h, 100 µM in [3] is 22.6%.

In the case of `O=C(O)COCC(=O)Nc1ccc(-c2nc3cccnc3[nH]2)cc1`, the IC50 was 6.93 µM at DNA gyrase subunit B, 4.7 µM against DNA gyrase and 82.5 µM in the data set with Staphylococcus aureus [8]. Besides, the MIC stood at 19.1 µM (≈ 6.25 µg/mL) in the data set with Staphylococcus aureus [1] and 38.3 µM (≈ 12.5 µg/mL) in the data set with Staphylococcus aureus [2]. The cytotoxicity at 72 h, 100 µM in data set [3] stood at 38.7%.

For the compound `O=C(O)CSCC(=O)Nc1ccc(-c2nc3cccnc3[nH]2)cc1`, the IC50 at DNA gyrase subunit B stood at 2.31 µM; at DNA gyrase, 1.7 µM; with Staphylococcus aureus [8] it was 11.3 µM. Also, the MIC against Staphylococcus aureus [1] worked out at 4.55 µM (≈ 1.56 µg/mL); against Staphylococcus aureus [2], 9.12 µM (≈ 3.12 µg/mL). In data set [3], the cytotoxicity at 72 h, 100 µM was 31.9%.
